Assay results gathered from unrelated publications.
Lines come from different studies, so protocols differ.
Target: Mitogen-activated protein kinase kinase kinase kinase 3 (MAP4K3, Homo sapiens, UniProt Q8IVH8)
One construct used (Q8IVH8 1-894): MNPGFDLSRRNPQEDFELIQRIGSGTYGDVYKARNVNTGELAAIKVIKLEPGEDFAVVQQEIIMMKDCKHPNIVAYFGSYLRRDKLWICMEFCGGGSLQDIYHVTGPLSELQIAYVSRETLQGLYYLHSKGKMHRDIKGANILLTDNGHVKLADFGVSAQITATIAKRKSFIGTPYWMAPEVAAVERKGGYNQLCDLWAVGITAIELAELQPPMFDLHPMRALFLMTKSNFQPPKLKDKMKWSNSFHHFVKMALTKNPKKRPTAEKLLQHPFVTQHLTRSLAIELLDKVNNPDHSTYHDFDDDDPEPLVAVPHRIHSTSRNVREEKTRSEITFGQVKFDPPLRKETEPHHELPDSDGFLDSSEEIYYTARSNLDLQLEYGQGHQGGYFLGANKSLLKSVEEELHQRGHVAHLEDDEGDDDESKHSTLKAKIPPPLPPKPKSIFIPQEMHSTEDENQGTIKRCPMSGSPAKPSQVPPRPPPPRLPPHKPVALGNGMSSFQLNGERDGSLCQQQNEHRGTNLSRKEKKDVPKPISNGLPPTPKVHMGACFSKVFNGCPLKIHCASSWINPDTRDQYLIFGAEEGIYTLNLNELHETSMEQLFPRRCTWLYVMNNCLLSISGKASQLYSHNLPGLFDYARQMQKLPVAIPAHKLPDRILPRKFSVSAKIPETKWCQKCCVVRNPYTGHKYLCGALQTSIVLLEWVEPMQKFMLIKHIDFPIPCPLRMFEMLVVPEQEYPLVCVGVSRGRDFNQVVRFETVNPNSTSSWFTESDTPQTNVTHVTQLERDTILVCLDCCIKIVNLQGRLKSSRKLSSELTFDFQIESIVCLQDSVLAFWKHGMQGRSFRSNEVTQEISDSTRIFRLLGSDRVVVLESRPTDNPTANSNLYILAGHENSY

C#Cc1cc(-c2cc(Nc3nc(N[C@@H](C)c4ccc(F)cn4)ncc3Cl)n[nH]2)ccc1C=O  inhibition (enzyme activity, inhibitor; 0.2 µM): 45.4%
Cc1ccc(NC(=O)c2ccnc(C(F)(F)F)c2)cc1-c1cc(OCCO)nc(N2CCOCC2)c1  remaining binding (binding, competition with immobilised ligand; 1 µM): 100%
CCCCC(=O)Nc1ccc(-c2ccc3ncn(CCC)c(=O)c3c2)cn1  remaining binding (binding, competition with immobilised ligand; 0.5 µM): 81%
CO[C@@H]1[C@H](N(C)C(=O)c2ccccc2)C[C@H]2O[C@]1(C)n1c3ccccc3c3c4c(c5c6ccccc6n2c5c31)C(=O)NC4  inhibition (enzyme activity, inhibitor; 1 µM): 77%
C[C@H]1CC[C@H](n2c3cnccc3c3cnc(Nc4ccc5c(n4)CCN(C(=O)CO)C5)nc32)CC1  remaining binding (binding, competition with immobilised ligand; 1 µM): 100%
COc1ccc2oc(-c3ccc4nc(N)oc4c3)c/c(=N\c3ccccc3NC(=O)CCN)c2c1  remaining binding (binding; 1 µM): 113%
C=CC(=O)N1CCC([C@@H]2CCNc3c(C(N)=O)c(-c4ccc(Oc5ccccc5)cc4)nn32)CC1  inhibition (enzyme activity, inhibitor; 1 µM): 14%
C1=C/COCc2cc(ccc2OCCN2CCCC2)Nc2nccc(n2)-c2cccc(c2)COC/1  remaining signal (cell-free assay; 0.1 µM): 80%
